The results in this text go back to BindingDB's records for doi:10.1021/jm991078x (Insituto De Qu?mica M?dica (Csic), 1999).

The target in assay [1] is T1, Cholecystokinin receptor type A (Rattus norvegicus, UniProt P30551).
T1 sequence (P30551 whole entry): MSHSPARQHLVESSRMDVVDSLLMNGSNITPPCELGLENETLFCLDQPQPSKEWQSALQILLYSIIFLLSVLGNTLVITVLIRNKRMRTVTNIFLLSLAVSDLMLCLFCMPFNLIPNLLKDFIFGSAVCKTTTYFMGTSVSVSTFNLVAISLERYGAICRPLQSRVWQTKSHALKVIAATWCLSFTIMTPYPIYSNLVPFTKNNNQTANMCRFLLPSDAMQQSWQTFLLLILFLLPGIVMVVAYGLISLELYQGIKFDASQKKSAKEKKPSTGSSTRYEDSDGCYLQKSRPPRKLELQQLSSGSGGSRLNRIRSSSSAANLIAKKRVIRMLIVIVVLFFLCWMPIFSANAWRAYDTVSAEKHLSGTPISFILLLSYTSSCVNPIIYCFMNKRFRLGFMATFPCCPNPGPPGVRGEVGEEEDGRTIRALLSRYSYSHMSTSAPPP
The assay is described as follows: Binding affinity by competitive inhibition of the radioligand [3H]pCCK-8 at Cholecystokinin type A receptor from rat pancreas. In outline:
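Rat pancreas homogenized in Pipes HCl pH 6.5 with 30 mM MgCl2, centrifuged twice at 50000g, 4 °C. Membranes (0.2 mg protein/tube) incubated with 0.5 nM [3H]pCCK-8 plus bacitracin and soybean trypsin inhibitor (0.2 mg/mL each) for 120 min at 25 °C. […]. Seven concentrations in triplicate, at least three experiments.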

Assay [2] addresses T2, Gastrin/cholecystokinin type B receptor (Rattus norvegicus, UniProt P30553).
T2 sequence (P30553 whole entry): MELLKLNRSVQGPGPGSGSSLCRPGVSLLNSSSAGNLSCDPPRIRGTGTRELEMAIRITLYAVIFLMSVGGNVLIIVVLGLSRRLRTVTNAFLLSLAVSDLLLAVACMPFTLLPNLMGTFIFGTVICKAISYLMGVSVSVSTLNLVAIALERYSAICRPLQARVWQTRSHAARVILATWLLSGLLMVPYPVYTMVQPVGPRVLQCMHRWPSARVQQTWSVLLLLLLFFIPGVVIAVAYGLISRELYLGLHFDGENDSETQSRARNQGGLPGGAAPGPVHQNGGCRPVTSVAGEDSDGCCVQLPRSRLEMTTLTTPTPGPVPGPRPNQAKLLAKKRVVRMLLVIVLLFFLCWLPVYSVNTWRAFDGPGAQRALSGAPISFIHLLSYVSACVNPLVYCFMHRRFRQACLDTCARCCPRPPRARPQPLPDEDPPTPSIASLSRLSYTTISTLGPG
In words: Binding affinity by competitive inhibition of the radioligand [3H]pCCK-8 at Cholecystokinin type B receptor from rat cerebral cortex membrane.

As for `O=C(N[C@H]1CCCN2C(=O)N(Cc3ccccc3)C(=O)C[C@H]12)c1cc2ccccc2[nH]1`, the IC50 was more than 1 µM in assay [1] and more than 10 µM in assay [2].
On the same counts, the results for `O=C(Cc1c[nH]c2ccccc12)N[C@H]1CCCN2C(=O)N(Cc3ccccc3)C(=O)C[C@@H]12` [N-((4aS,5S)-2-Benzyl-1,3-dioxo-octahydro-pyrido[1,2-c]pyrimidin-5-yl)-2-(1H-indol-3-yl)-acetamide; compound with 1H-indole-3-carboxylic acid ((4aR,5R)-2-benzyl-1,3-dioxo-octahydro-pyrido[1,2-c]pyrimidin-5-yl)-amide] are more than 1 µM and more than 10 µM.
